Data published in ChEMBL document CHEMBL3091364, “Benzyloxybenzylammonium chlorides: Simple amine salts that display anticonvulsant activity” (Bioorg Med Chem, 2013).

Assays:
[1] = biological target: Sodium-dependent noradrenaline transporter (Homo sapiens) (UniProt P23975); assay: Inhibition of NET (unknown origin) at 10 uM relative to control
[2] = biological target: Sodium-dependent dopamine transporter (Homo sapiens) (UniProt Q01959); assay: Inhibition of DAT (unknown origin) at 10 uM relative to control
Sodium-dependent dopamine transporter (Homo sapiens), sequence (Q01959 whole entry): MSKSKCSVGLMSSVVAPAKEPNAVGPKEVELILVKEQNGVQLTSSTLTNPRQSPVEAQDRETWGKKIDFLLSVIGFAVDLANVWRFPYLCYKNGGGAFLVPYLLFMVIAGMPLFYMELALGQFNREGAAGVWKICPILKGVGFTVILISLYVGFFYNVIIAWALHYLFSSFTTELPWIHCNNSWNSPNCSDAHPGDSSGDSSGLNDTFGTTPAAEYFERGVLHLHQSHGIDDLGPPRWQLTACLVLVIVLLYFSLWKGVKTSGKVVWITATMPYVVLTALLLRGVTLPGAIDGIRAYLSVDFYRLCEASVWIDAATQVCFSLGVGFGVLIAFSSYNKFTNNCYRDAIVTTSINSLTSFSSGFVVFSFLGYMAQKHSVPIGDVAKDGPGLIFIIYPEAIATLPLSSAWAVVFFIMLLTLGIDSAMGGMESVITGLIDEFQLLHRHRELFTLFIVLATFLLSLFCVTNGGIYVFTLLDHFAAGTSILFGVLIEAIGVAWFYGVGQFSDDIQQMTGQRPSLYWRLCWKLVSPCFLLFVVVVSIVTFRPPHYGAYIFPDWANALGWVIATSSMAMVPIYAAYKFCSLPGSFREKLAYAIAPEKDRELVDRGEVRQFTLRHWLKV

[3] = biological target: T1, Muscarinic acetylcholine receptor M5 (Homo sapiens) (UniProt P08912); assay: Inhibition of muscarinergic M5 receptor (unknown origin) at 10 uM relative to control
T1 sequence (whole entry): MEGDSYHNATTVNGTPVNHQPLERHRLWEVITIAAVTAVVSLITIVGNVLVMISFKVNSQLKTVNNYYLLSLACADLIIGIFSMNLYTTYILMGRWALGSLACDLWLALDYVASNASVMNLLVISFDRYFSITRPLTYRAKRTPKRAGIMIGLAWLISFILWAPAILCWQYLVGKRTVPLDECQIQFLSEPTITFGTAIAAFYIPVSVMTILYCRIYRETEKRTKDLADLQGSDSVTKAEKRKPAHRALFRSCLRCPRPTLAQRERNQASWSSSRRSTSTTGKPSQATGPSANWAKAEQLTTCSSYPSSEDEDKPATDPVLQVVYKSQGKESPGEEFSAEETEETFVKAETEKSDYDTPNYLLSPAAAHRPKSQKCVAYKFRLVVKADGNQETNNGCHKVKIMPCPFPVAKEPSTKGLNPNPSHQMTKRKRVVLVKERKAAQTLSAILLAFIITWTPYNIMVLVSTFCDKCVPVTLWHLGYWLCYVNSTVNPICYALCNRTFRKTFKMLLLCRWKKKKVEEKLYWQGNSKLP

[4] = biological target: Muscarinic acetylcholine receptor M3 (Homo sapiens) (UniProt P20309); assay: Inhibition of muscarinergic M3 receptor (unknown origin) at 10 uM relative to control
Muscarinic acetylcholine receptor M3 (Homo sapiens), sequence (P20309 whole entry, looked up): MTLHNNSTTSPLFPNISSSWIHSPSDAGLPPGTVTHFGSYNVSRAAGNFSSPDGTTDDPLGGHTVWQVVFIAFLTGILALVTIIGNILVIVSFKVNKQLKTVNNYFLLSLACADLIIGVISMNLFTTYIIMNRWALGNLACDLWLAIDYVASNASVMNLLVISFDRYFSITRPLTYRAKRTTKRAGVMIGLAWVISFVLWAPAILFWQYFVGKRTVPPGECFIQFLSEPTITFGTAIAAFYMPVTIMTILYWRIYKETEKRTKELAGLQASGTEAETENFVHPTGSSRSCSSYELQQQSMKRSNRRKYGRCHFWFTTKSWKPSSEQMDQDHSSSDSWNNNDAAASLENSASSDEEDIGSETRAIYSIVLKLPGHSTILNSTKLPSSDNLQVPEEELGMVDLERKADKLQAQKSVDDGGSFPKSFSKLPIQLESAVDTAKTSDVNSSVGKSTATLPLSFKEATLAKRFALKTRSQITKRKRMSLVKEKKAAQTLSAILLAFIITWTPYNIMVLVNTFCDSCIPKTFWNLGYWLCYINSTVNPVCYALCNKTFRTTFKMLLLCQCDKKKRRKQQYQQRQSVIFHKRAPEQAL

[5] = biological target: Histamine H3 receptor (Homo sapiens) (UniProt Q9Y5N1); assay: Inhibition of histamine H3 receptor (unknown origin) at 10 uM relative to control
Histamine H3 receptor (Homo sapiens), sequence (Q9Y5N1 whole entry): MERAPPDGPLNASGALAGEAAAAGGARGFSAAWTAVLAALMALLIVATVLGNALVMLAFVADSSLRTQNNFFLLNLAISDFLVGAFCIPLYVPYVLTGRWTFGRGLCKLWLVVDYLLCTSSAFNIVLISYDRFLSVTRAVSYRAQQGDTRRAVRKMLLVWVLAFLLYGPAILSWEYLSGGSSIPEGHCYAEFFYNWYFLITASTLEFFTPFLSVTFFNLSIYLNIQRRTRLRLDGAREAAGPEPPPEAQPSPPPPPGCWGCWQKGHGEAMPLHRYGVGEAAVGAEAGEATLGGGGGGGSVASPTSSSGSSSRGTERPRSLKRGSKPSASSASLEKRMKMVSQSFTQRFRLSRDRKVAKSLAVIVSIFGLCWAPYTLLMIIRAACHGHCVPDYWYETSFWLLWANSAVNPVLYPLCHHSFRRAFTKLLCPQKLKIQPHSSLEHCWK

[6] = biological target: Sigma non-opioid intracellular receptor 1 (Homo sapiens) (UniProt Q99720); assay: Inhibition of sigma-1 receptor (unknown origin) at 10 uM relative to control
Sigma non-opioid intracellular receptor 1 (Homo sapiens), sequence (Q99720 whole entry): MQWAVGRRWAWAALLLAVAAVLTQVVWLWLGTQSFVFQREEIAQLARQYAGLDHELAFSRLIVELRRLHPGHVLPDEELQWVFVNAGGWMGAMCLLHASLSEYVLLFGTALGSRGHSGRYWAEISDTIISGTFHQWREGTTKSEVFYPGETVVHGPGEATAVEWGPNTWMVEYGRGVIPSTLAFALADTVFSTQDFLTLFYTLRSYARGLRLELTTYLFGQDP

[7] = biological target: Delta-type opioid receptor (Homo sapiens) (UniProt P41143); assay: Inhibition of delta opioid receptor (unknown origin) at 10 uM relative to control
Delta-type opioid receptor (Homo sapiens), sequence (P41143 whole entry): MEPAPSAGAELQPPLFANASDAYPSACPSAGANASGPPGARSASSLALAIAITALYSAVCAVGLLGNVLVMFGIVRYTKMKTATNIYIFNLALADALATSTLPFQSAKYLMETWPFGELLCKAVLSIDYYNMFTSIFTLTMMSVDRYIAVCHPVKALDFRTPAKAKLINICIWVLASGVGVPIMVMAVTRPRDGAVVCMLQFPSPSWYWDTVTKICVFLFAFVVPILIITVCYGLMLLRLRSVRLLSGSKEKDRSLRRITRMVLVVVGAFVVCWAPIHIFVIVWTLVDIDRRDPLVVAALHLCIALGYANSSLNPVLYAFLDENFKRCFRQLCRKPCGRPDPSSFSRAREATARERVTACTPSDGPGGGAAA

[8] = biological target: D(3) dopamine receptor (Homo sapiens) (UniProt P35462); assay: Inhibition of dopaminergic D3 receptor (unknown origin) at 10 uM relative to control
[9] = biological target: D(1A) dopamine receptor (Homo sapiens) (UniProt P21728); assay: Inhibition of dopaminergic D1 receptor (unknown origin) at 10 uM relative to control
D(1A) dopamine receptor (Homo sapiens), sequence (P21728 whole entry): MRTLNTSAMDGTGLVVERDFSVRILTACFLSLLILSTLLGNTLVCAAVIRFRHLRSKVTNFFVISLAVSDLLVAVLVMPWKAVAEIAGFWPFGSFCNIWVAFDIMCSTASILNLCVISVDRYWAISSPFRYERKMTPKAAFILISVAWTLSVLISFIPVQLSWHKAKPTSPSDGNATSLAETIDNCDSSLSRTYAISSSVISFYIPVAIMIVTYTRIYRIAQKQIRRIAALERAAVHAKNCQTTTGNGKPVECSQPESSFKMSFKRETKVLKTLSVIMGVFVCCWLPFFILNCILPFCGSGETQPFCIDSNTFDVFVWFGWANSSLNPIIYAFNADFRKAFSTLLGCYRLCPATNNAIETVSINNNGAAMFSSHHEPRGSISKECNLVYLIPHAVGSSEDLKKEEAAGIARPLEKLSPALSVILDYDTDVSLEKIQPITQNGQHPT

[10] = organism: Rattus norvegicus; assay: Inhibition of BZP receptor in rat brain at 10 uM relative to control; assay type: tissue-based
[11] = biological target: Beta-2 adrenergic receptor (Homo sapiens) (UniProt P07550); assay: Inhibition of adrenergic beta-2 receptor (unknown origin) at 10 uM relative to control
Beta-2 adrenergic receptor (Homo sapiens), sequence (P07550 whole entry, looked up): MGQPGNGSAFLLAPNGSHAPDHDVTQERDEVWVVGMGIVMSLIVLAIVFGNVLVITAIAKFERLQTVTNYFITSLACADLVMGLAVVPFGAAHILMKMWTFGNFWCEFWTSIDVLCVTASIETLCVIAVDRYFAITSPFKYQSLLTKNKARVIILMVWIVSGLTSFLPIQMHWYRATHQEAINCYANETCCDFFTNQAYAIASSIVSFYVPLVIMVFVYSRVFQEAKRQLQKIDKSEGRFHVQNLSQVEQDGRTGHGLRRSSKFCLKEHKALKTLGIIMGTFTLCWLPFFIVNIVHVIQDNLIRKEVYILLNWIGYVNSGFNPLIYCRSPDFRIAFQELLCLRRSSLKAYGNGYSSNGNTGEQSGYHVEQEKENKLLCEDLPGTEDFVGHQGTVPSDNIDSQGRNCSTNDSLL

[12] = biological target: 5-hydroxytryptamine receptor 2B (Homo sapiens) (UniProt P41595); assay: Inhibition of 5-HT2B receptor (unknown origin) at 10 uM relative to control
5-hydroxytryptamine receptor 2B (Homo sapiens), sequence (P41595 whole entry): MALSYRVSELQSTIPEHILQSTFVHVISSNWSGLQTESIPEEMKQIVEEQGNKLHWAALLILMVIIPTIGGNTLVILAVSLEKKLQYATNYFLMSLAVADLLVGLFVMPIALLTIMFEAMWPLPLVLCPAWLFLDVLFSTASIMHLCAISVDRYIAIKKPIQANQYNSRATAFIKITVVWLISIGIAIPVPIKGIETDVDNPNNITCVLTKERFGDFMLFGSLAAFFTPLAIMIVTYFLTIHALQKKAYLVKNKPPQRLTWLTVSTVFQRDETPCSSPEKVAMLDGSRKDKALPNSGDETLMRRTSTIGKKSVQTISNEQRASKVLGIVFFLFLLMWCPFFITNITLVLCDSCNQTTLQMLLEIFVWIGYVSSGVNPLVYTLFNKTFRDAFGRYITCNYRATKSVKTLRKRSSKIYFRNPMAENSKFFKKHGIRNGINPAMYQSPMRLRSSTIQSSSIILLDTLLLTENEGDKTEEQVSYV

[13] = biological target: 5-hydroxytryptamine receptor 2A (Homo sapiens) (UniProt P28223); assay: Inhibition of 5-HT2A receptor (unknown origin) at 10 uM relative to control
5-hydroxytryptamine receptor 2A (Homo sapiens), sequence (P28223 whole entry): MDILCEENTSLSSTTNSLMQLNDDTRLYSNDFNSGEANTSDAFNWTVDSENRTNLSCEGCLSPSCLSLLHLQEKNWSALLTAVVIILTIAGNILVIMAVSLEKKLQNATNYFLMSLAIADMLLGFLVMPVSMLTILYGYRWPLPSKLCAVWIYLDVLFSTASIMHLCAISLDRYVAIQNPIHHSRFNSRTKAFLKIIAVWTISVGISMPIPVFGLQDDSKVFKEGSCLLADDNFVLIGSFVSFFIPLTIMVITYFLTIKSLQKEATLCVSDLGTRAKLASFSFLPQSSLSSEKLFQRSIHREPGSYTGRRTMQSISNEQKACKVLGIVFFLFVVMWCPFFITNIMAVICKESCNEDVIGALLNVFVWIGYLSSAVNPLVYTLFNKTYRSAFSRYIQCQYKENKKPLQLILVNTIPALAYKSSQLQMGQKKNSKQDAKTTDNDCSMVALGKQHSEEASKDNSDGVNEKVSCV

[14] = biological target: 5-hydroxytryptamine receptor 1E (Homo sapiens) (UniProt P28566); assay: Inhibition of 5-HT1E receptor (unknown origin) at 10 uM relative to control
5-hydroxytryptamine receptor 1E (Homo sapiens), sequence (P28566 whole entry): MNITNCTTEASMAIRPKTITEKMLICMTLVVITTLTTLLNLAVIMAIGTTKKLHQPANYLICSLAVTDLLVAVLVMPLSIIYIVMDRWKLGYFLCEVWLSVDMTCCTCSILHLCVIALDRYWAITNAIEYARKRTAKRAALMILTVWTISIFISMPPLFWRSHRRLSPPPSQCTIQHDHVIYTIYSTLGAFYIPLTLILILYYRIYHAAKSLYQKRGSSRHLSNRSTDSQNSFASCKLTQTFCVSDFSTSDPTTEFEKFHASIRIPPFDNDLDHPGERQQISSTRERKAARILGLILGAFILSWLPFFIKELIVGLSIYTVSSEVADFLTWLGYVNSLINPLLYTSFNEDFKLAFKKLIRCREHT

[15] = biological target: 5-hydroxytryptamine receptor 1D (Homo sapiens) (UniProt P28221); assay: Inhibition of 5-HT1D receptor (unknown origin) at 10 uM relative to control
5-hydroxytryptamine receptor 1D (Homo sapiens), sequence (P28221 whole entry): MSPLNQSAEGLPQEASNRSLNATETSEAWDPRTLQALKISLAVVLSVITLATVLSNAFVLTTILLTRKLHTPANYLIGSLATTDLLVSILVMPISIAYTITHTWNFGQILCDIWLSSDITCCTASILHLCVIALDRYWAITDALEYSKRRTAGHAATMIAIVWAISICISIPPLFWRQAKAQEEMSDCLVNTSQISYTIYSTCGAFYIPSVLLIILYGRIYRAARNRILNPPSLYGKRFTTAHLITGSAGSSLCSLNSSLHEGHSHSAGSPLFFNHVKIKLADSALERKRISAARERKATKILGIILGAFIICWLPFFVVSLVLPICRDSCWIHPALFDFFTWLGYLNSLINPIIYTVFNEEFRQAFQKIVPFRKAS

[16] = biological target: T2, 5-hydroxytryptamine receptor 1A (Homo sapiens) (UniProt P08908); assay: Inhibition of 5-HT1A receptor (unknown origin) at 10 uM relative to control
T2 sequence (whole entry): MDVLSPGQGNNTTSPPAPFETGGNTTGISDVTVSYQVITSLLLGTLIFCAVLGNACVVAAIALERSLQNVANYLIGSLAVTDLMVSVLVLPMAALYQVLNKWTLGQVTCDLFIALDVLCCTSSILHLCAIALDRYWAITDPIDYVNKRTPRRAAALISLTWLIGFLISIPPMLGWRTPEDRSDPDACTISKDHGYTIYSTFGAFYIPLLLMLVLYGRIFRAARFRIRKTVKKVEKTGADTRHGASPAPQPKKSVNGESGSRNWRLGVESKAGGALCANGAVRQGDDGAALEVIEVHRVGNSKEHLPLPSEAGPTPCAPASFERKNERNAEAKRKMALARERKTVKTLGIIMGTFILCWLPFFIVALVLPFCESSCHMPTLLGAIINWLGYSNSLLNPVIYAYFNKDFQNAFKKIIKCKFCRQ

[17] = Solubility of the compound in water at 300 uM; assay type: physicochemical
Summary of the method: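 Hydrochloride salts checked for dissolution in water at 300 µM.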

[18] = tested on: Rattus norvegicus; assay: Anticonvulsant activity in po dosed albino Sprague-Dawley rat assessed as protection against maximal electroshock-induced seizures measured at 0.25 to 4 hrs; assay type: functional
Summary of the method: (§1)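 Screened under the NINDS ASP in male albino Carworth Farms No. 1 mice (ip) or male albino Sprague-Dawley rats (ip or po), using MES, 6 Hz (32 mA) and subcutaneous pentylenetetrazol seizure tests. Initial qualitative tests used preset doses (e.g., 30, 50, 100 mg/kg). ED50 values with 95% confidence intervals came from dose–response data collected at the time of peak effect.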

[19] = Toxicity in ip dosed albino Sprague-Dawley rat assessed as behavioral changes measured at 0.25 to 4 hrs; assay type: organism-based; conditions: in vivo
Summary of the method: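 Male albino Sprague-Dawley rats given compound intraperitoneally or orally (NINDS ASP); neurological impairment judged from behavioral toxicity effects. Preset screening doses (e.g., 30 mg/kg); for adequately active compounds, TD50 (mg/kg, 95% confidence intervals) derived from dose–effect data at time of peak effect.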

[20] = tested on: Mus musculus; assay: Anticonvulsant activity in ip dosed albino CF-1 mouse assessed as protection against 6 Hz psychomotor seizure measured at 2 hrs; assay type: functional; conditions: albino CF-1, ip; summary of the method: as §1
[21] = tested on: Mus musculus; assay: Anticonvulsant activity in ip dosed albino CF-1 mouse assessed as protection against maximal electroshock-induced seizures measured at 0.5 hrs; assay type: functional; conditions: albino CF-1, ip; summary of the method: as §1
[22] = Toxicity in ip dosed albino CF-1 mouse assessed as neurological impairment measured at 0.25 hrs by rotorod test; assay type: organism-based; conditions: in vivo
Summary of the method: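 Male albino Carworth Farms No. 1 mice dosed intraperitoneally under the NINDS Anticonvulsant Screening Program; neurological impairment scored by rotorod test. Qualitative screens used preset doses (e.g., 30, 100 mg/kg); where activity was sufficient, dose–response curves were run at time of peak effect to give TD50 in mg/kg with 95% confidence intervals.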

[23] = tested on: Mus musculus; assay: Anticonvulsant activity in ip dosed albino CF-1 mouse assessed as protection against 6 Hz psychomotor seizure measured at 0.25 to 4 hrs; assay type: functional; conditions: albino CF-1, ip; summary of the method: as §1
[24] = tested on: Mus musculus; assay: Anticonvulsant activity in ip dosed albino CF-1 mouse assessed as protection against maximal electroshock-induced seizures measured at 0.25 hrs; assay type: functional; conditions: albino CF-1, ip; summary of the method: as §1
[25] = tested on: Rattus norvegicus; assay: Anticonvulsant activity in ip dosed albino Sprague-Dawley rat assessed as protection against maximal electroshock-induced seizures measured at 0.25 to 4 hrs; assay type: functional; summary of the method: as §1

Row | SMILES | inhibition [1] | inhibition [2] | inhibition [3] | inhibition [4] | inhibition [5] | inhibition [6] | inhibition [7] | inhibition [8] | inhibition [9] | inhibition [10] | inhibition [11] | inhibition [12] | inhibition [13] | inhibition [14] | inhibition [15] | inhibition [16] | solubility [17] | ED50 [18] | TD50 [19] | ED50 [24] | further results
1 | Cl.NCc1ccc(OCc2ccccc2OC(F)(F)F)cc1 | 29.3% | 50.7% | 0.4% | 19.5% | 11.8% | 92.9% | 23% | 33.9% | -2.5% | 5.9% | 5% | 49% | 73.8% | -5.2% | 0.5% | 10.1% | soluble |  |  | 20 mg/kg | TD50 at 0.25 h [22]: 64 mg/kg; ED50 [23]: < 100 mg/kg
2 | Cl.NCc1ccc(OCc2ccccc2)cc1 | 63.6% | 72.2% | -2.7% | 1% | 11.2% | 97.7% | 22% | 14.3% | -6% | 12.7% | 11.8% | 55.7% | 76.8% |  | -3.3% | 16% | soluble | > 30 mg/kg | > 50 mg/kg |  | ED50 [25]: > 30 mg/kg
3 | Cl.NCc1ccc(OCc2cccc(F)c2)cc1 | 76.1% | 76.8% |  | -2.1% | -2.8% | 102% | 18% | 14% | -1.1% | 25.8% | 9.2% | 87.3% | 88.6% |  |  | 50.1% | soluble | > 30 mg/kg | > 30 mg/kg |  | ED50 [25]: > 30 mg/kg; ED50 [23]: > 50 mg/kg
4 | Cl.NCc1ccc(OCc2ccc(F)cc2)cc1 | 59.9% | 48.2% | 6.4% | 7% | 35% | 92.7% | 17% | 16.7% | -1.9% | 8.9% | 2.2% | 46.5% | 77.1% |  | 12.7% | 36% | soluble | > 30 mg/kg | > 30 mg/kg | < 100 mg/kg | ED50 [23]: > 100 mg/kg
5 | Cl.NCc1ccc(OCc2ccccc2F)cc1 | 61.3% | 61.7% | -8.5% | 12.7% | -0.4% | 102% | 17% | 24.1% | -0.2% | -1.5% | 17.4% | 82.4% | 75.7% | -6.6% |  | 32.3% | soluble | > 30 mg/kg | > 50 mg/kg |  | ED50 [25]: > 30 mg/kg; ED50 [21]: 30 mg/kg
6 | Cl.NCc1ccc(OCc2ccc(Cl)cc2)cc1 | 64.7% | 75.7% | 13.6% | 13.7% | 35.3% | 90.6% | 13% | 22.6% | 7.6% | 6.5% | 17.1% | 40.6% | 92.6% | 2.7% | 1.6% | 3.7% | soluble | > 30 mg/kg | > 30 mg/kg | < 100 mg/kg | ED50 [25]: > 30 mg/kg; ED50 [20]: < 100 mg/kg

Further lines, with some results ahead:

Row | inhibition [1] | inhibition [2] | inhibition [3] | inhibition [4] | inhibition [5] | inhibition [6] | inhibition [7] | inhibition [8] | inhibition [9] | inhibition [10] | inhibition [11] | inhibition [12] | inhibition [13] | inhibition [14] | inhibition [15] | inhibition [16] | solubility [17] | SMILES | ED50 [18] | TD50 [19] | ED50 [24] | further results
7 | 60.1% | 70.5% | 1.7% | -6.5% | 21.1% | 91.1% | 21% | 13.3% | -9.4% | 0.3% | 9.1% | 34.4% | 94.7% | -6.9% | 4.9% | 22.3% | soluble | Cl.NCc1ccc(OCc2ccc(OC(F)(F)F)cc2)cc1 | > 30 mg/kg | > 50 mg/kg |  | ED50 [20]: 30 mg/kg; ED50 [21]: < 100 mg/kg
8 | 58.5% | 45.5% | 0.8% | -3.5% | 21.7% | 96.9% | 0.9% | 33.5% | -3.3% | 19.8% | -8.1% | 51.4% | 88% |  | 12.3% | 50% | soluble | Cl.NCc1ccc(OCc2cccc(OC(F)(F)F)c2)cc1 | > 30 mg/kg | > 30 mg/kg |  | TD50 at 0.25 h [22]: 92 mg/kg; ED50 [21]: 28 mg/kg
9 | 83.9% | 84.1% | 17.7% | 11.9% | 19.3% | 89.4% | 17% | 38.1% | 2.9% | -4.4% | -5.7% | 39.8% | 88.2% |  | -0.7% | 7.5% | soluble | Cl.NCc1ccc(OCc2cccc(Cl)c2)cc1 | > 30 mg/kg | > 30 mg/kg | 54 mg/kg | TD50 at 0.25 h [22]: 160 mg/kg; ED50 [20]: 78 mg/kg
